Data on 4 compounds can be found in ChEMBL document CHEMBL4825685, “Structure activity relationship (SAR) study identifies a quinoxaline urea analog that modulates IKKβ phosphorylation for pancreatic cancer therapy” (Eur J Med Chem, 2021).

Each structure is given as a SMILES string. pIC50: −log10 of the molar value. The source made the active and inactive calls. The rule behind the calls is not given here.

Data set [1] deals with MIA PaCa-2. Nature of the data set: Induction of apoptosis in human MIA PaCa-2 cells assessed as increase in caspase 3/7 activation at 10 uM incubated for 24 hrs by Caspase-Glo assay. In kind it is functional, cell-based. The procedure, abridged: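 MiaPaCa2 cells (2.5 × 10⁴/well) attached overnight, then treated 24 h at 0.1% final DMSO. alamarBlue added at 21 h for 3 h and fluorescence read at 560/590. Caspase-Glo luminescence read 2 h later. Luminescence ×100/fluorescence normalized to DMSO average, n = 3.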

A short description of data set [2]: AUC (0 to infinity) in CD1 mouse at 20 mg/kg, po measured up to 24 hrs measured by LC/MS-MS analysis. Conditions: in vivo. Further details: route oral, dose 20 mg/kg, time <=24. In kind it is ADME, organism-based. The procedure, abridged:
(§1)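 Oral 20 mg/kg given in DMSO:PEG400:H2O 1:4:5. Mice killed at 0.083, 0.25, 0.5, 1, 2, 4, 8 and 24 h and plasma analysed by LC/MS/MS with a carbamazepine internal standard. Parameters derived by non-compartmental analysis.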

Data set [3] in a line: Cmax in CD1 mouse at 20 mg/kg, po measured up to 24 hrs measured by LC/MS-MS analysis. In kind it is ADME, organism-based. The arrangement: route oral, dose 20 mg/kg, time <=24. The following applies: in vivo. A digest of the protocol:
as §1

Data set [4] addresses T1, Inhibitor of nuclear factor kappa-B kinase subunit beta (Homo sapiens, UniProt O14920).
T1 sequence (O14920 whole entry): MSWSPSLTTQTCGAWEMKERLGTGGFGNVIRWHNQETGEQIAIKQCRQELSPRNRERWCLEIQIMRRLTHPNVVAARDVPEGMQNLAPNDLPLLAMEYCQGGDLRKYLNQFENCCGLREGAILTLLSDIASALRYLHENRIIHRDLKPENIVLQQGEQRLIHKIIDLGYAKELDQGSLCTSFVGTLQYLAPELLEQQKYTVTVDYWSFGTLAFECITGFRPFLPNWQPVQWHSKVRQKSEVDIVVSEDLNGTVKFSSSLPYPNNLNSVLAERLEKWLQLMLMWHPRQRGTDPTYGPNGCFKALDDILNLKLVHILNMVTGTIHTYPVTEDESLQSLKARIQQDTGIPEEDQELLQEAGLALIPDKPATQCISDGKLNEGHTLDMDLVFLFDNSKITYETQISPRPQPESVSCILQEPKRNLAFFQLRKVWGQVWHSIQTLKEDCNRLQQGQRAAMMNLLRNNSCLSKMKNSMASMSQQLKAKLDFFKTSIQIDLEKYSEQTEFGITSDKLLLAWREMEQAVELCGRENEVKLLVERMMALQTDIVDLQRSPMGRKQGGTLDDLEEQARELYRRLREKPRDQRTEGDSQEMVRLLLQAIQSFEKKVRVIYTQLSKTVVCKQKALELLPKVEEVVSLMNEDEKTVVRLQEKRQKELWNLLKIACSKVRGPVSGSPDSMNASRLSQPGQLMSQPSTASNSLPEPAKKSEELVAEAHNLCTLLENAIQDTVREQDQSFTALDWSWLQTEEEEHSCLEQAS
Put plainly: Inhibition of TNFalpha-induced IKKbeta mediated NF-kappaB activation in human Pancreatic cancer cells by luciferase reporter gene assay. Further details: species or system Pancreatic cancer cell.

The nature of data set [5]: Oral bioavailability in CD1 mouse at 20 mg/kg measured up to 24 hrs measured by LC/MS-MS analysis. The class given is ADME, organism-based. The following applies: in vivo. A digest of the protocol: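 %F taken from oral (20 mg/kg, DMSO:PEG400:H2O 1:4:5) and intravenous (10 mg/kg, DMSO:PEG400:H2O 1:5:4) AUC0-∞. Plasma sampled from 0.083 to 24 h and quantified by LC/MS/MS with a carbamazepine internal standard. Non-compartmental analysis.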

A short description of data set [6]: MRT (0 to infinity) in CD1 mouse at 20 mg/kg, po measured up to 24 hrs measured by LC/MS-MS analysis. Conditions: in vivo. In kind it is ADME, organism-based. The procedure, abridged:
as §1

Data set [7] can be described thus: Tmax in CD1 mouse at 20 mg/kg, po measured up to 24 hrs measured by LC/MS-MS analysis. The class given is ADME, organism-based. The following applies: in vivo. The procedure, abridged:
as §1

Data set [8] in a line: AUClast in CD1 mouse at 20 mg/kg, po measured up to 24 hrs measured by LC/MS-MS analysis. The arrangement: route oral, dose 20 mg/kg, time <=24. Conditions: in vivo. The class given is ADME, organism-based. A digest of the protocol:
as §1

Data set [9] can be described thus: Half life in CD1 mouse at 20 mg/kg, po measured up to 24 hrs measured by LC/MS-MS analysis. The class given is ADME, organism-based. Conditions: in vivo. A digest of the protocol: as §1

Take `Cn1cc(-c2cnc3ccc(NC(=O)Nc4ccc(F)c(OC(F)(F)F)c4)cc3n2)cn1`: the outcome in [1] was inactive.

`Cn1cc(-c2cnc3ccc(NC(=O)Nc4ccc(F)c(Cl)c4)cc3n2)cn1`: in data set [1], the outcome was inactive.

With `O=C(Nc1ccc(Br)cc1)Nc1ccc2nc(-c3ccco3)c(-c3ccco3)nc2c1`, the area under the curve AUC(0-inf) (in general, total exposure, with the tail of the curve extrapolated) in [2] worked out at 1.86 µg·h/mL. Moreover, in data set [3], the peak level (Cmax) was 0.3 µg/mL. Also, in [4], the pIC50 (in general, the negative decadic logarithm of the IC50, by convention in mol/L) is 5.08. Moreover, the bioavailability (as a rule, dose-corrected exposure relative to a reference, in per cent) in data set [5] amounted to 3.1%. In data set [6], the MRT inf – broadly, the average time that molecules of a dose stay in the body – is 5.2 h. In addition, the Tmax – broadly, the time from dosing to the highest level – in data set [7] amounted to 2.5 h. For the same compound, the AUC(0-t) (in general, exposure summed from dosing to a finite time, without extrapolation to infinity) at 24 h in data set [8] is 1.63 µg·h/mL. Also, the result in data set [1] was inactive. For the same compound, the half-life – broadly, how long it takes for the measured level to halve – in data set [9] was 2 h.

For `Cn1cc(-c2cnc3ccc(NC(=O)Nc4cccc(OC(F)(F)F)c4)cc3n2)cn1`, in [1], the result was inactive.
